S1P3 antagonist – S1P3 (human) receptor antagonism; CHO S1P3 NFAT-BLA reporter, FRET fluorescence, antagonist mode; inhibition, % at 4.98 µM; 170,000 tested, 0.27% active;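 active means inhibition above the plate cutoff, the mean inhibition of test wells on that plate plus 3 SD, cut at about 28% in these data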;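 further: cells challenged with S1P at its EC80 of 0.8 µM; blue over green emission ratio from cleaved BLA substrate after 4 h stimulation; 0% = S1P-stimulated wells and 100% = unstimulated DMSO-only wells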
MDM2 E3 inh – inhibitors of human Mdm2 E3 ubiquitin ligase. cell-based MDM2 ubiquitination luciferase reporter, 2 h; 0 = plate control, 100 = twice control, blank-subtracted. Q00987. signal enhancement, % at 5 µM. 210,000 tested, 0.11% active;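 active means signal enhancement of 30% or more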;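 further: luminescence tracks abundance of the self-degrading MDM2-luciferase fusion protein; higher signal means inhibition of MDM2 E3 ligase activity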
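Assay system: mammalian cells stably expressing self-ubiquitinating, self-degrading MDM2 E3–luciferase fusion. Quantity: 2000 cells in each well. Medium: DMEM culture medium. Compound dosing: single-point 5 µM. Timing: cell settling 4 h, compound treatment 2 h, both 37 °C. Technique: luciferase luminescence. Read-out basis: percent signal gain over controls, blank-subtracted. Benchmarks: plate controls and plate blanks.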
S1P4 antagonist – blocks the human S1P4 receptor; O95977; S1P4-expressing cells, antagonist mode, reporter read-out; inhibition, % at 4.98 µM; 220,000 tested, 0.26% active; in the data active means inhibition above about 29%;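 further: 0% = wells stimulated with agonist and 100% = vehicle wells without agonist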
Target sequence (O95977 whole entry, looked up): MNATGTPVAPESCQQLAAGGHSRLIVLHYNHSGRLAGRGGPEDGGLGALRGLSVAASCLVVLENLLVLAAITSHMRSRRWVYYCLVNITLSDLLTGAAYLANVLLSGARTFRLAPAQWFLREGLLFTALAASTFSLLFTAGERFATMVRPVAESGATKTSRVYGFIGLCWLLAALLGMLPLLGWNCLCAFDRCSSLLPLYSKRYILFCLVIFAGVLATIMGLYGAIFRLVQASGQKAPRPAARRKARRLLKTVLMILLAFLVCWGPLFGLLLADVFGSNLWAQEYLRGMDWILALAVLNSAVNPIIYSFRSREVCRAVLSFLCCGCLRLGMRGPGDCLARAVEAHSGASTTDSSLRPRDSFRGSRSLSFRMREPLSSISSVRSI
L major viab – reduces viability of Leishmania major promastigotes; resazurin fluorescence viability; 200,000 tested, 9% active; inhibition, % at 10 µM; AID 1063; in the data active means inhibition above about 50%;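 further: promastigotes grown with compound for 44 hours at 28 °C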
S1P4 agonist – human S1P4 receptor agonism | O95977 | S1P4-expressing cell line, agonist reporter assay | activation, % at 4.98 µM | 220,000 tested, 0.35% active; in the data active means activation above about 11%;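 further: 0% = DMSO vehicle and 100% = reference agonist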
* marks the source's active call; other numbers are inactive results. This is one part of a sample in which hits are shown more often than they occur.

Results for COCCCn1c(N)c(C(=O)OC(C)COC)c2nc3ccccc3nc21 (stereo not drawn) ?
S1P3 antagonist: -16; MDM2 E3 inh: -6; S1P4 antagonist: -6; L major viab: 45; S1P4 agonist: 2

How did Cc1oc(-c2ccccc2F)nc1CS(=O)CC(=O)N1CCC2(CC1)OCCO2 (stereo not drawn) do in these assays?
S1P3 antagonist: 3; MDM2 E3 inh: -7; S1P4 antagonist: -15; L major viab: -4; S1P4 agonist: 1

How did CC(C(=O)Nc1ccc(Br)cc1C(=O)c1ccccc1)N1CCCCC1 (stereo not drawn) do in these assays?
MDM2 E3 inh: -6; S1P4 antagonist: -15; L major viab: 100*; S1P4 agonist: 1

How did CSc1nc(N)c(N=Nc2ccc([As](=O)(O)O)cc2)c(=O)[nH]1 do in these assays?
S1P3 antagonist: -8; MDM2 E3 inh: -10; S1P4 antagonist: 5; S1P4 agonist: 1

What do the screens show for `O=C(COc1ccccc1)N1CCN(CC(O)COc2ccccc2)CC1` (stereo not drawn)?
S1P3 antagonist: 9; MDM2 E3 inh: -2; S1P4 antagonist: -8; L major viab: 18; S1P4 agonist: 1

Results for CCCCn1c(O)c(C(=O)/C=C/c2c[nH]c3ccccc23)c(=O)[nH]c1=O ?
S1P3 antagonist: 12; MDM2 E3 inh: -7; S1P4 antagonist: 6; S1P4 agonist: 0

What do the screens show for `CC(C)[N+]12CCC(CC1)C(C(O)(c1ccccc1)c1ccccc1)C2` (stereo not drawn)?
S1P3 antagonist: -2; MDM2 E3 inh: -13; S1P4 antagonist: 9; S1P4 agonist: -1

Results for Cc1cccc(CN2CCN(Cc3ccc(Cl)cc3)CC2)c1 ?
MDM2 E3 inh: -6; S1P4 antagonist: 2; L major viab: 89*; S1P4 agonist: 0

How did Cc1cccc(-n2c(-c3ccccc3)nc3ccccc3c2=O)n1 do in these assays?
S1P3 antagonist: -5; MDM2 E3 inh: -4; S1P4 antagonist: 11; L major viab: -6; S1P4 agonist: 1

How did CC(NCc1ccc(Cl)cc1)C(O)c1ccccc1 (stereo not drawn) do in these assays?
MDM2 E3 inh: 2; S1P4 antagonist: -9; L major viab: 87*; S1P4 agonist: 0

How did Oc1ccc(Cl)cc1CN1CCN(Cc2ccccc2)CC1 do in these assays?
MDM2 E3 inh: -8; S1P4 antagonist: 1; L major viab: 63*; S1P4 agonist: -3

How did O=C(c1ccc(Cl)cc1)C1CCCN(Cc2ccc3c(c2)OCCO3)C1 (stereo not drawn) do in these assays?
S1P3 antagonist: -1; MDM2 E3 inh: 15; S1P4 antagonist: 3; L major viab: 92*; S1P4 agonist: 1

What do the screens show for `O=c1[nH]c(=S)n(C2CCCCC2)c(O)c1/C=N/N1CCOCC1`?
S1P3 antagonist: -26; MDM2 E3 inh: 1; S1P4 antagonist: 16; S1P4 agonist: -1

How did Cn1nnc(CC[N+](C)(C)C)n1 do in these assays?
S1P3 antagonist: 17; MDM2 E3 inh: -8; S1P4 antagonist: 10; S1P4 agonist: -1

What do the screens show for `Cc1cc(C(=O)N=Nc2c(O)n(C)c3ccccc23)c(C)o1`?
S1P3 antagonist: -13; MDM2 E3 inh: -22; S1P4 antagonist: -8; L major viab: 69*; S1P4 agonist: -1

Results for Cc1nc(SCc2c(Cl)cccc2Cl)nc(OC(=O)N(C)C)c1C ?
S1P3 antagonist: -4; MDM2 E3 inh: -9; S1P4 antagonist: 3; S1P4 agonist: 1

What do the screens show for `CC(=NCCCN1CCOCC1)c1c(O)n(Cc2ccccc2)c(=O)[nH]c1=O`?
S1P3 antagonist: -8; MDM2 E3 inh: -23; S1P4 antagonist: -11; L major viab: 90*; S1P4 agonist: -1

What do the screens show for `Cc1ccsc1C(=O)C1CCCN(Cc2cccn2-c2ccccn2)C1` (stereo not drawn)?
S1P3 antagonist: -15; MDM2 E3 inh: 3; S1P4 antagonist: -11; L major viab: 61*; S1P4 agonist: 0

How did COc1cc(C(=O)Nc2ccc(Br)cc2C(=O)c2ccccc2)cc(OC)c1OC do in these assays?
MDM2 E3 inh: -5; S1P4 antagonist: 3; L major viab: -5; S1P4 agonist: 0

What do the screens show for `O=C(NC1(C(F)(F)F)Oc2ccc(Cl)cc2O1)N1CCC2(CC1)OCCO2` (stereo not drawn)?
MDM2 E3 inh: -17; S1P4 antagonist: 42*; L major viab: 24; S1P4 agonist: -6

What do the screens show for `Cc1cccc(CN2CCN(c3ccc(Cl)cc3)CC2)c1`?
S1P3 antagonist: -8; MDM2 E3 inh: -2; S1P4 antagonist: -7; L major viab: -1; S1P4 agonist: 1

What do the screens show for `O=C(c1ccc(Cl)cc1)C1CCCN(Cc2ccc3ncccc3c2)C1` (stereo not drawn)?
S1P3 antagonist: -10; MDM2 E3 inh: -15; S1P4 antagonist: -14; L major viab: 88*; S1P4 agonist: 2

Results for O=C(COc1ccc(Cl)cc1)N1CCN(C/C=C/c2ccccc2)CC1 ?
MDM2 E3 inh: 2; S1P4 antagonist: -11; L major viab: 89*; S1P4 agonist: 1

Results for O=C(COc1ccccc1)N1CCN(C/C=C/c2ccccc2)CC1 ?
S1P3 antagonist: 10; MDM2 E3 inh: 3; S1P4 antagonist: -1; L major viab: 92*; S1P4 agonist: 1

Results for CC(NCc1ccc(Cl)cc1Cl)C(O)c1ccccc1 (stereo not drawn) ?
MDM2 E3 inh: 7; S1P4 antagonist: -11; L major viab: 64*; S1P4 agonist: 1

What do the screens show for `O=C(NC1(C(F)(F)F)Oc2ccccc2O1)N1CCC2(CC1)OCCO2`?
S1P4 antagonist: 3; L major viab: -1; S1P4 agonist: 1

What do the screens show for `O=[N+]([O-])c1cc(-c2ccc([As](=O)(O)O)cc2)ccc1[As](=O)(O)O`?
S1P3 antagonist: -7; MDM2 E3 inh: -7; S1P4 antagonist: -13; S1P4 agonist: 2

How did COc1ccc(OCC(=O)N2CCN(C/C=C/c3ccccc3)CC2)cc1 do in these assays?
S1P3 antagonist: -8; MDM2 E3 inh: -94; S1P4 antagonist: 0; L major viab: 73*; S1P4 agonist: -1

Results for CCC(=NCC1CCCO1)c1c(O)n(-c2ccc(Cl)cc2)c(=O)[nH]c1=O (stereo not drawn) ?
S1P3 antagonist: -25; MDM2 E3 inh: -3; S1P4 antagonist: -15; L major viab: 2; S1P4 agonist: 2

Results for Cc1cccc(N2CCc3c2nc2ccccc2c3N)c1 ?
S1P3 antagonist: 6; MDM2 E3 inh: -16; S1P4 antagonist: 2; L major viab: 94*; S1P4 agonist: -1

How did CCN(CC)P(=S)(c1c(C)nc2ccccn12)c1c(C)nc2ccccn12 do in these assays?
S1P3 antagonist: -4; MDM2 E3 inh: -7; S1P4 antagonist: 1; L major viab: 14; S1P4 agonist: 5

How did O=C(Nc1ccccc1OC(=O)N1CCCCC1)N1CCCCC1 do in these assays?
S1P3 antagonist: -23; MDM2 E3 inh: -10; S1P4 antagonist: 13; L major viab: -7; S1P4 agonist: -3

How did Nc1c(C(=O)OCc2ccccc2)c2nc3ccccc3nc2n1Cc1cccs1 do in these assays?
MDM2 E3 inh: 4; S1P4 antagonist: -10; L major viab: 69*; S1P4 agonist: 0

Bioassay records (PubChem BioAssay)
